Assay results collected from several papers.
Each line is one published result; the experiments were not run side by side. Converted amounts (≈) assume the structure as drawn.

| Structure (SMILES) | target or system | test | system | conditions | measurement | result |
| --- | --- | --- | --- | --- | --- | --- |
| Nc1ccn([C@@H]2O[C@H](COCc3ccccc3)[C@@H](OCc3ccccc3)[C@H](OCc3ccccc3)[C@H]2I)c(=O)n1 | Japanese encephalitis virus | viral replication, inhibitor, ELISA | Vero |  | IC50 | > 20 µM |
| Cc1ccc(C=NNC(=S)N[N+](=O)[O-])cc1 | Leishmania major | parasite growth, MTT |  | 72 h, promastigote | IC50 | 346 µM |
| C#Cc1ccc(O)c(C=NNC(=O)c2ccc(COC)cc2)c1 | Aspergillus fumigatus | microbial growth |  | 48 h, pH 6.5 | MIC80 | 1 mg/L (≈ 3.24 µM) |
| CN[C@H](CC(C)C)C(=O)N[C@H]1C(=O)N[C@@H](CC(N)=O)C(=O)N[C@H]2C(=O)N[C@H]3C(=O)N[C@H](C(=O)N[C@H](C(=O)O)c4cc(O)cc(O)c4-c4cc3ccc4O)[C@H](O)c3ccc(c(Cl)c3)Oc3cc2cc(c3O[C@@H]2O[C@H](CO)[C@@H](O)[C@H](O)[C@H]2O[C@H]2C[C@](C)(N)[C@H](O)[C@H](C)O2)Oc2ccc(cc2Cl)[C@H]1O | Enterococcus faecalis | microbial growth | VRE | drug-resistant strain | MIC | 64 mg/L (≈ 44.2 µM) |
| O=[N+]([O-])NC(=S)NN=Cc1ccc(F)cc1 | Leishmania major | parasite growth | J774.A1 | 72 h, intracellular, amastigote | IC50 | 76.4 µM |
| O=c1[nH]c(=O)n([C@@H]2O[C@H](COCc3ccccc3)[C@@H](OCc3ccccc3)[C@H](OCc3ccccc3)[C@H]2I)cc1F | Japanese encephalitis virus | viral replication, inhibitor, ELISA | Vero |  | IC50 | 4.98 µM |
| C#Cc1cccc(C=NNC(=O)c2ccc(Br)cc2)c1O | Aspergillus fumigatus | microbial growth |  | 48 h, pH 6.5 | MIC80 | 4 mg/L (≈ 11.7 µM) |
| N.N.[Cl][Pt][Cl] | SU-DHL-6 | cell growth or viability, ATP luminescence |  | 10 µM, 72 h | inhibition | 100% |
| C[S+]([O-])CCCCN=C=S (stereo not drawn) | HDFa | cell growth or viability, MTT |  | 24 h | IC50 | 49.8 µM |
| C#Cc1cccc(O)c1C=NNC(=O)c1ccc(COC)cc1 | Aspergillus fumigatus | microbial growth |  | 48 h, pH 6.5 | MIC80 | > 16 mg/L |
| N#C[Se]CCCCOc1ccc2c(-c3ccccc3)cc(=O)oc2c1 | HeLa | cell growth or viability, SRB |  |  | GI50 | 23 µM |
| C#Cc1ccc(O)c(C=NNC(=O)c2ccc(Br)cc2Br)c1 | Aspergillus fumigatus | microbial growth |  | 48 h, pH 6.5 | MIC80 | 2 mg/L (≈ 4.74 µM) |
| N#C[Se]Cc1cc(=O)oc2cc(O)ccc12 | HeLa | cell growth or viability, SRB |  |  | GI50 | 20 µM |
| O=[N+]([O-])NC(=S)NN=Cc1ccc(Br)cc1 | Leishmania major | parasite growth, MTT |  | 72 h, promastigote | IC50 | 433 µM |
| CC[C@H](C)[C@H](NC(=O)[C@@H]1CCCN1C(=O)[C@H](CCC(=O)O)NC(=O)[C@H](CC(C)C)NC(=O)[C@@H](N)C(C)C)C(=O)N[C@@H](CC(C)C)C(=O)N[C@@H](Cc1c[nH]cn1)C(=O)N[C@@H](CO)C(=O)N[C@H](C(=O)O)[C@@H](C)OP(=O)(O)O | HeLa | cell growth or viability, MTT |  | 72 h | IC50 | 0.82 µM |
